Assays:
Assay type in all cases: functional
EKVX = assay: Growth inhibition of human EKVX cells assessed as cell growth at 10^-5 M incubated for 48 hrs by sulforhodamine B assay; settings: read-out: Activity
How it was run: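 Cells seeded at 5,000–40,000/well according to doubling time and preincubated 24 h at 37 °C, 5% CO2. Time-zero plates were TCA-fixed. DMSO concentrate was diluted in medium with 50 µg/ml gentamicin to give five concentrations (10-fold or ½ log steps), then exposed 48 h. Cells were TCA-fixed, stained with 0.4% SRB and read at 515 nm. Percent growth was taken against time-zero and control; GI50, TGI and LC50 derived.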

SN12C = assay: Growth inhibition of human SN12C cells assessed as cell growth at 10 uM incubated for 48 hrs by sulforhodamine B assay; settings: read-out: Activity
[1] = Growth inhibition of human PC3 cells assessed as cell growth at 10^-4 M incubated for 48 hrs by sulforhodamine B assay; settings: PC-3, 48 h, read-out: Activity
[2] = Growth inhibition of human LOXIMVI cells assessed as cell growth at 10^-7 M incubated for 48 hrs by sulforhodamine B assay; settings: LOX IMVI, read-out: Activity
[3] = Growth inhibition of human HOP92 cells assessed as cell growth at 10^-5 M incubated for 48 hrs by sulforhodamine B assay; settings: HOP-92, 48 h, read-out: Activity
SK-MEL-2 = assay: Growth inhibition of human SK-MEL-2 cells assessed as cell growth at 10^-8 M incubated for 48 hrs by sulforhodamine B assay; settings: SK-MEL-2, 48 h, read-out: Activity
MDA-MB-468 = assay: Growth inhibition of human MDA-MB-468 cells assessed as cell growth at 10 uM incubated for 48 hrs by sulforhodamine B assay; settings: MDA-MB-468, 48 h, read-out: Activity
K562 = assay: Growth inhibition of human K562 cells assessed as cell growth at 10^-8 M incubated for 48 hrs by sulforhodamine B assay; settings: K562, 48 h, read-out: Activity
[4] = Growth inhibition of human UO31 cells assessed as cell growth at 10^-6 M incubated for 48 hrs by sulforhodamine B assay; settings: UO-31, 48 h, read-out: Activity
[5] = Growth inhibition of human RXF393 cells assessed as cell growth at 10 uM incubated for 48 hrs by sulforhodamine B assay; settings: RXF 393, 48 h, read-out: Activity
MDA-MB-231 [6] = assay: Growth inhibition of human MDA-MB-231 cells assessed as cell growth at 10 uM incubated for 48 hrs by sulforhodamine B assay; settings: MDA-MB-231, 48 h, read-out: Activity
[7] = Growth inhibition of human UACC62 cells assessed as cell growth at 10^-5 M incubated for 48 hrs by sulforhodamine B assay; settings: UACC-62, 48 h, read-out: Activity
[8] = Growth inhibition of human BT549 cells incubated for 48 hrs by sulforhodamine B assay; settings: BT-549, 48 h
How it was run: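 Five-dose assay: five concentrations from 10-fold or ½-log serial dilutions. Cells are plated at 5,000–40,000 per well according to doubling time, grown 24 h, then exposed 48 h at 37 °C, 5% CO₂. Fixed with cold 50% TCA (final addition) for 60 min at 4 °C and stained with 0.4% SRB in 1% acetic acid. Bound dye is solubilized in 10 mM Tris base and read at 515 nm. GI₅₀ is where [(Ti−Tz)/(C−Tz)]×100 = 50, with a time-zero plate as Tz.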

[9] = Growth inhibition of human PC3 cells assessed as cell growth at 10^-5 M incubated for 48 hrs by sulforhodamine B assay; settings: PC-3, 48 h, read-out: Activity
NCI/ADR-RES [10] = assay: Growth inhibition of human NCI/ADR-RES cells incubated for 48 hrs by sulforhodamine B assay
How it was run: (§1)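 Cells were plated at 5,000–40,000 per well according to doubling time and preincubated 24 h at 37 °C in 5% CO2; time-zero plates were then TCA-fixed. Five concentrations (10-fold or ½-log dilutions, DMSO stock) were incubated 48 h. Cells were TCA-fixed, stained with 0.4% SRB and read at 515 nm. GI50 was taken where [(Ti−Tz)/(C−Tz)]×100 = 50.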

M14 = assay: Growth inhibition of human M14 cells assessed as cell growth at 10^-4 M incubated for 48 hrs by sulforhodamine B assay; settings: M14, 48 h, read-out: Activity
NCI-H522 = assay: Growth inhibition of human NCI-H522 cells assessed as cell growth at 10^-4 M incubated for 48 hrs by sulforhodamine B assay; settings: NCI-H522, 48 h, read-out: Activity
[11] = Growth inhibition of human OVCAR3 cells assessed as cell growth at 10^-5 M incubated for 48 hrs by sulforhodamine B assay; settings: OVCAR-3, 48 h, read-out: Activity
[12] = Growth inhibition of human OVCAR4 cells incubated for 48 hrs by sulforhodamine B assay; settings: OVCAR-4, 48 h; how it was run: as §1
[13] = Growth inhibition of human Hs 578T cells incubated for 48 hrs by sulforhodamine B assay; how it was run: as §1
T47D = assay: Growth inhibition of human T47D cells assessed as cell growth at 10^-4 M incubated for 48 hrs by sulforhodamine B assay; settings: read-out: Activity
MDA-MB-231 [14] = assay: Growth inhibition of human MDA-MB-231 cells assessed as cell growth at 10^-4 M incubated for 48 hrs by sulforhodamine B assay; settings: MDA-MB-231, 48 h, read-out: Activity
[15] = Growth inhibition of human SF295 cells assessed as cell growth at 10^-8 M incubated for 48 hrs by sulforhodamine B assay; settings: SF-295, 48 h, read-out: Activity
[16] = Growth inhibition of human HOP92 cells assessed as cell growth at 10^-7 M incubated for 48 hrs by sulforhodamine B assay; settings: HOP-92, 48 h, read-out: Activity
[17] = Growth inhibition of human Hs 578T cells assessed as cell growth at 10^-4 M incubated for 48 hrs by sulforhodamine B assay; settings: read-out: Activity
[18] = Growth inhibition of human UO31 cells assessed as cell growth at 10^-7 M incubated for 48 hrs by sulforhodamine B assay; settings: UO-31, 48 h, read-out: Activity
NCI/ADR-RES [19] = assay: Growth inhibition of human NCI/ADR-RES cells assessed as cell growth at 10^-6 M incubated for 48 hrs by sulforhodamine B assay; settings: read-out: Activity
SK-MEL-5 = assay: Growth inhibition of human SK-MEL-5 cells assessed as cell growth at 10^-5 M incubated for 48 hrs by sulforhodamine B assay; settings: SK-MEL-5, 48 h, read-out: Activity
[20] = read-out: LC50 (the source's name)
[21] = read-out: pLC50 (the source's name) (converted)

Structure (SMILES): c1ccc(-c2nc(Nc3ccc(-c4nc5ccccc5[nH]4)cc3)nc(N3CCOCC3)n2)cc1
- growth at 10 µM (EKVX): -70%
- growth at 10 µM (SN12C): -62.8%
- growth at 100 µM [1]: -82%
- growth at 0.1 µM [2]: 96%
- growth at 10 µM [3]: -75%
- growth at 0.01 µM (SK-MEL-2): 105%
- growth at 10 µM (MDA-MB-468): -62.7%
- growth at 0.01 µM (K562): 86%
- growth at 1 µM [4]: 68%
- growth at 10 µM [5]: -75.1%
- growth at 10 µM (MDA-MB-231 [6]): -63.3%
- growth at 10 µM [7]: -71%
- GI50 ([8]; read-out: GI50): 1.98 µM
- CC50 [8, 20]: 7.68 µM
- TGI ([8]; read-out: TGI): 3.9 µM
- GI50 ([8]; read-out: pGI50 (converted)): 2 µM
- CC50 [8, 21]: 7.76 µM
- TGI ([8]; read-out: pTGI (converted)): 3.89 µM
- growth at 10 µM [9]: -72%
- GI50 (NCI/ADR-RES [10]; read-out: GI50): 1.93 µM
- CC50 (NCI/ADR-RES [10]; [20]): > 100 µM
- TGI (NCI/ADR-RES [10]; read-out: TGI): 5.53 µM
- GI50 (NCI/ADR-RES [10]; read-out: pGI50 (converted)): 1.95 µM
- CC50 (NCI/ADR-RES [10]; [21]): > 100 µM
- TGI (NCI/ADR-RES [10]; read-out: pTGI (converted)): 5.5 µM
- growth at 100 µM (M14): -79%
- growth at 100 µM (NCI-H522): -74%
- growth at 10 µM [11]: -90%
- GI50 ([12]; read-out: GI50): 1.68 µM
- CC50 [12, 20]: 5.63 µM
- TGI ([12]; read-out: TGI): 3.08 µM
- GI50 ([12]; read-out: pGI50 (converted)): 1.7 µM
- CC50 [12, 21]: 5.62 µM
- TGI ([12]; read-out: pTGI (converted)): 3.09 µM
- GI50 ([13]; read-out: GI50): 1.89 µM
- CC50 [13, 20]: > 100 µM
- TGI ([13]; read-out: TGI): 6.04 µM
- GI50 ([13]; read-out: pGI50 (converted)): 1.91 µM
- CC50 [13, 21]: > 100 µM
- TGI ([13]; read-out: pTGI (converted)): 6.03 µM
- growth at 100 µM (T47D): -56%
- growth at 100 µM (MDA-MB-231 [14]): -60%
- growth at 0.01 µM [15]: 94%
- growth at 0.1 µM [16]: 107%
- growth at 100 µM [17]: -43%
- growth at 0.1 µM [18]: 82%
- growth at 1 µM (NCI/ADR-RES [19]): 81%
- growth at 10 µM (SK-MEL-5): -92%
